TAAR1 antag = antagonists of human TAAR1; actives 1.5% (n = 360,000); CHO RD-HGA16 TAAR1, Fluo-8 calcium fluorescence, antagonist; inhibition, % at 3 µM;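 active = inhibition above a per-plate cutoff, the mean inhibition of test compounds on that plate plus 3 SD, cut at about 49% in these data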
Target sequence (Q96RJ0 whole entry, looked up): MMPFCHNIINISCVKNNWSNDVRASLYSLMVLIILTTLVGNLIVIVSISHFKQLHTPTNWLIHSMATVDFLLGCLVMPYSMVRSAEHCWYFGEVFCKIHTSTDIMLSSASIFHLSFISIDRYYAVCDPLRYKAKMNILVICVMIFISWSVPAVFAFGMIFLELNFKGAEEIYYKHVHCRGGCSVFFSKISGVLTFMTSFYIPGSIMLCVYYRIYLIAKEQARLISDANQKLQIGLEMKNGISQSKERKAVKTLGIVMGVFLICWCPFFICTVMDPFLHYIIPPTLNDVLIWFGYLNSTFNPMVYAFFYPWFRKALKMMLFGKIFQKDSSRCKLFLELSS
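Test system – hTAAR1-expressing CHO RD-HGA16 cells, Gα16-coupled · Reagent – β-PEA at EC80 concentration, post-compound challenge · Compound dosing – 3 µM, single point · Timing – 140 s kinetic read after compound, 140 s after agonist · Detection – Fluo-8 intracellular calcium dye fluorescence, real-time kinetic reads · Control set – DMSO and EC80 PEA controls · Repeats – n of 1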
GPR7 antagonist = antagonists of human GPR7 (neuropeptides B/W receptor 1); P48145; GPR7-expressing cells, fluorescence antagonist assay; inhibition, % at 4.4 µM; actives 1.1% (n = 290,000); in the data active = inhibition above about 16%, passing the limit was not always enough;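 also: cells stimulated with the agonist NPW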
Target sequence (P48145 whole entry, looked up): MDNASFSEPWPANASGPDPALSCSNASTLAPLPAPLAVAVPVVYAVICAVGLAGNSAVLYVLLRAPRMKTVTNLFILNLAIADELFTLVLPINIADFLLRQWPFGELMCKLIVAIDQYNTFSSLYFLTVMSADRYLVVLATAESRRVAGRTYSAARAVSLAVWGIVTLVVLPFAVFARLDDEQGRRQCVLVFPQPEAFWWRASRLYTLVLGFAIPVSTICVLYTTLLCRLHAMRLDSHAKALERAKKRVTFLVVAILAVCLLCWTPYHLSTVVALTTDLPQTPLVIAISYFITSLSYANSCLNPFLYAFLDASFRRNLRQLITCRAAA
TAAR1 agonist = agonists of human TAAR1; Q96RJ0; CHO RD-HGA16 TAAR1, Fluo-8 calcium fluorescence; vehicle wells 0%, saturating PEA agonist 100%; activation, % at 3 µM; actives 0.99% (n = 360,000);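 active = activation above the mean activation of all test compounds in the run plus 3 SD, cut at about 38% in these data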
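System: CHO RD-HGA16 cells carrying human TAAR1 plus Gα16; Incubation: 17-24 h seeding, 75 min 37 °C dye, 30 min RT; Measured by: Fluo-8 fluorescence, 5 s baseline then 140 s kinetic read; Control set: DMSO and PEA EC100; Replication: single well for each compound.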
CHO parental Ca = counter-screen for OX1R antagonists: effect in parental CHO cells | inhibition, % at 5.6 µM | parental CHO-K1, ATP-induced calcium, Fluo-8 fluorescence | actives 0.63% (n = 330,000);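 active = inhibition above that plate's mean sample inhibition plus 3 SD, cut at about 26% in these data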
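Test system: parental CHO cells; detection: calcium-sensitive Fluo-8 fluorescence; evaluation: percent inhibition of calcium signal; also added: ATP as calcium-mobilizing challenge; repeats: one well per compound; control set: ATP-challenged DMSO wells low, unchallenged DMSO wells high; compound: single nominal dose of 5.6 µM per compound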
OX1R antag-1 = antagonists of human orexin 1 receptor; O43613; CHO/OX1R cells, Fluo-8 calcium fluorescence, orexin A; inhibition, % at 5 µM; actives 0.43% (n = 330,000); AID 434989;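 active = inhibition above its plate's threshold, mean inhibition of all tested compounds on the plate plus 3 SD, cut at about 37% in these data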
OX1R antag-2 = blocks the human orexin 1 receptor; O43613; OX1R-expressing cells, FRET antagonist read-out; inhibition, % at 6.6 µM; actives 1.8% (n = 330,000); in the data active = inhibition mostly above about 38%, no sharp cut-off; inactive = mostly below about 40%
GPR7 antag cf = confirmation of human GPR7 antagonists; inhibition, % at 4.4 µM; actives 52% (n = 2,400); GPR7-expressing cells, calcium fluorescence antagonist mode; shares compounds with GPR7 antagonist; in the data active = inhibition above about 24%;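 also: stimulated with the GPR7 agonist NPW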
MCHR1 antag = counter-screen for GPR7 antagonists: antagonists of human MCHR1. shares compounds with GPR7 antagonist. MCHR1-expressing cells, fluorescence antagonist assay. inhibition, % at 4.4 µM. actives 62% (n = 2,400). AID 2148; in the data active = inhibition above about 22%
Hits are given with their value; i = inactive; nt = no result given. This is a sample that favours compounds with a hit; in the whole collection about 4.5% have one here.

SMILES	TAAR1 antag	GPR7 antagonist	TAAR1 agonist	CHO parental Ca	OX1R antag-1	OX1R antag-2	GPR7 antag cf	MCHR1 antag
COc1ccccc1CCn1cnc(-c2ccccc2F)c1CC(C)C	i	nt	i	nt	nt	nt	nt	nt
O=C(Nc1ccccc1)Nc1cc(Cl)cc(Cl)c1	i	38	i	54	65	84	38	60
O=[N+]([O-])c1ccc(Oc2ccc(OCc3ccccc3)cc2)nc1	i	61.4	i	i	i	i	39.9	60.9
Clc1nssc1=Nc1ccccc1	nt	i	nt	nt	nt	nt	nt	nt
O=C(NCc1cc2ccccc2[nH]1)C1CCC(=O)N(CCCN2CCCC2=O)C1 (stereo unspecified)	i	i	i	i	i	i	nt	nt
O=C(O)c1ccc(NCc2cccc(Br)c2)cc1	i	29	i	i	i	i	28	i
O=C(CN1C(=O)/C(=C\c2cccc(Cl)c2)Sc2ccccc21)NCCCN1CCOCC1	i	25.1	i	i	i	i	26.5	35.5
C#CC(CO)N(CCN(Cc1ccccc1)C(C#C)CO)Cc1ccccc1 (stereo unspecified)	i	nt	i	i	i	i	nt	i
CC(C)[C@H](NC(N)=O)C(=O)Nc1ccc(F)c(Cl)c1	i	22.3	i	i	i	i	i	i
Nc1nc(N)nc(-c2ccccc2-c2nc(N)nc(N)n2)n1	i	i	i	i	i	i	i	i
O=[N+]([O-])c1ccc(O)c(-c2cc(C(F)(F)F)nc(-c3ccccc3)n2)c1	i	44	i	74	i	i	72	60
CCOC(=O)c1c(N)sc2c(OCC)c(Br)ccc12	i	24.0	i	i	i	i	29.3	27.9
CC(OC(=O)c1ccc(Br)o1)C(=O)NCC1CCCCC1 (stereo unspecified)	i	nt	i	i	i	i	nt	nt
Cc1ccc(CN2C(=O)c3ccccc3Sc3ccc(C(=O)NCCCN4CCOCC4)cc32)cc1	i	28.9	i	i	i	i	40.0	i
CCN(CC(=O)Nc1ccc(NC(C)=O)cc1)C(=O)c1oc2ccccc2c1C	i	nt	i	i	i	i	nt	nt
Cc1c(Nc2cc(Cl)c3nonc3c2[N+](=O)[O-])c(=O)n(-c2ccccc2)n1C	i	i	i	nt	nt	nt	nt	nt
CCN(CC(=O)NCc1cccs1)CC(=O)Nc1c(Cl)ccc(C)c1Cl	i	nt	i	i	i	i	nt	nt
c1ccc2c(-c3[nH]ncc3CNCCCn3ncc4ccccc43)cccc2c1	i	22	i	i	i	i	27	52
COCCCNC(=O)C[C@H]1C[C@@]2(C(=O)OC)C(=C[C@H](COCc3ccccc3)O[C@@H]2C)N(Cc2ccc3c(c2)OCO3)C1=O	i	nt	i	nt	nt	nt	nt	nt
CCOc1cccc(OCCNC2CCCC2)c1	i	61.4	i	i	i	i	i	i
O=C(COC(=O)c1ccc(O)cc1)Nc1cc(C(F)(F)F)ccc1N1CCOCC1	i	nt	i	i	i	i	nt	nt
O=C1N(c2ccccc2)C[C@@H]2C[C@@H](c3cc4ccccc4o3)N3CCC[C@@]123	i	25	i	nt	nt	nt	i	i
Cc1[nH]nc2c1C(c1cccs1)C(C#N)=C(N)O2 (stereo unspecified)	i	39.8	i	i	i	i	i	i
CN(C)C(=O)CSc1nnc(-c2ccco2)n1-c1ccccc1	i	nt	i	nt	nt	nt	nt	nt
CC[n+]1c(/C=C/N(C)c2ccccc2)n(-c2ccccc2)c2ccc(-c3nc4ccccc4s3)cc21	nt	84.5	nt	68.6	79.4	41.6	94.6	88.5
SMILES	TAAR1 antag	GPR7 antagonist	TAAR1 agonist	CHO parental Ca	OX1R antag-1	OX1R antag-2	GPR7 antag cf	MCHR1 antag
COc1ccc(CCNC(=O)N2c3ccccc3Sc3ccccc32)cc1	i	42	i	36	i	i	45	77
COc1cc(Cl)c(CN2CCC(CO)(CCOc3ccccc3)CC2)cc1OC	i	i	i	i	i	i	nt	nt
COc1ccccc1-c1cc(C(=O)NC2CCN(C)CC2)c2ccc(Cl)c(C)c2n1	i	43	i	i	i	i	69	81
O=C1COc2ccc(C(=O)COC(=O)Cn3cnc4ccccc43)cc2N1	i	24	i	i	i	i	i	i
COc1ccccc1N1CCN(C(=O)CCn2c(=O)[nH]c3ccccc3c2=O)CC1	i	i	i	i	i	i	nt	nt
O=C(NCC(=O)N1CCN(c2ncccn2)CC1)c1ccc(F)cc1	i	nt	i	i	i	i	nt	nt
COc1ccc(-c2noc(COc3ccc4ccccc4c3Br)n2)cc1OC	i	21.0	i	i	i	i	i	i
Cn1nnnc1SCCNCC#Cc1ccccc1	i	26	i	i	i	i	i	i
Cn1cnc([N+](=O)[O-])c1Sc1ccc(C(C)(C)C)cc1	i	27.4	41.8	i	i	i	38.0	26.3
COc1ccc(Cc2nnc(SCC(=O)c3ccccc3)o2)cc1	i	i	i	i	i	i	nt	nt
O=C1CCCN2N=C(SCC(=O)N3N=C(c4ccc(Br)cc4)CC3c3ccc(F)cc3)SC2=N1 (stereo unspecified)	i	22	i	i	i	i	i	i
CCCCn1c(=O)[nH]c(=O)c2c1nc(Cn1ncc(Cl)c(Cl)c1=O)n2CCC	i	i	i	i	i	i	nt	nt
O=C(C/C=N\OCc1ccc([N+](=O)[O-])cc1)Nc1ccc(Cl)cc1	i	25.5	i	i	i	i	30.6	39.8
COc1ccc(N2CCN(C3CC(=O)N(Cc4ccccc4)C3=O)CC2)cc1 (stereo unspecified)	i	i	i	i	i	i	nt	nt
Cc1ccc(NC(=O)CSc2ncnc3ccccc23)cc1S(=O)(=O)N1CCCCCC1	i	24	i	34	i	i	53	71
Nc1cc2ccccc2cc1NS(=O)(=O)N1CCCCC1	i	nt	i	nt	nt	nt	nt	nt
Cc1ccc(S(=O)(=O)N(C)Cc2ccc(-c3nnco3)cc2)cc1	i	26.5	i	i	i	i	46.9	41.8
C=CCNc1cccc2c1S(=O)(=O)N[C@H](CC(C)C)CO2	i	nt	i	nt	nt	nt	nt	nt
FC(F)Sc1ccc(NC(=S)NCC2CCCCC2)cc1	50	34	i	i	i	i	58	75
Cc1ccc(-n2nnnc2CNC(=O)c2ccc([N+](=O)[O-])o2)cc1C	i	nt	i	i	i	i	nt	nt
O=C(NCCc1c[nH]c2ccccc12)c1ccc2[nH]c(=O)c(=O)[nH]c2c1	i	40.2	i	i	i	i	i	i
CCCCc1c(-c2ccccc2OC)ncn1Cc1c(Cl)cccc1Cl	i	nt	i	nt	nt	nt	nt	nt

From PubChem
